According to ChEMBL document CHEMBL1795258, “A diazen-1-ium-1,2-diolated nitric oxide donor ester prodrug of 3-(4-hydroxymethylphenyl)-4-(4-methanesulfonylphenyl)-5H-furan-2-one: synthesis, biological evaluation and nitric oxide release studies” (Bioorg Med Chem Lett, 2011):

Assays:
Rattus norvegicus = test: Antiinflammatory activity in po dosed rat assessed as inhibition of carrageenan-induced foot paw edema after 3 hrs; assay type: functional
Summary of the method: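 Carrageenan-induced rat paw edema; test compound given orally, edema inhibition read at 3 h; potency reported as ED50 in μmol/kg.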

Mesenteric artery [1] = test: Inhibition of phenylephrine-induced vasoconstriction in Long Evans rat mesenteric arteries treated 45 mins before phenylephrine challenge; assay type: functional
Summary of the method: (§1)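 Second-order mesenteric arteries (<250 in diameter, ~2 mm long) dissected in cold (0–4 °C) HEPES-buffered phosphate saline, pH 7.4. Mounted on isometric wire myograph and pretreated 45 min with test compound (1 μM) or DMSO. Constriction to phenylephrine 10^-7–5 × 10^-5 M then recorded.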

Mesenteric artery [2] = test: Inhibition of phenylephrine-induced vasoconstriction in Long Evans rat mesenteric arteries assessed as maximum response treated 45 mins before phenylephrine challenge (reference value: 2.13 +/- 0.23 g/mm); assay type: functional; summary of the method: as §1
Mesenteric artery [3] = test: Inhibition of acetylcholine-induced relaxation in Long Evans rat phenylephrine pre-constricted mesenteric arteries assessed as maximum response (reference value: 0.38 +/- 0.01 g/mm); assay type: functional
[4] = molecular target: T1, Prostaglandin G/H synthase 1 (Ovis aries, UniProt P05979); test: Inhibition of ovine COX1 by enzyme immuno assay
T1 sequence (P05979 whole entry): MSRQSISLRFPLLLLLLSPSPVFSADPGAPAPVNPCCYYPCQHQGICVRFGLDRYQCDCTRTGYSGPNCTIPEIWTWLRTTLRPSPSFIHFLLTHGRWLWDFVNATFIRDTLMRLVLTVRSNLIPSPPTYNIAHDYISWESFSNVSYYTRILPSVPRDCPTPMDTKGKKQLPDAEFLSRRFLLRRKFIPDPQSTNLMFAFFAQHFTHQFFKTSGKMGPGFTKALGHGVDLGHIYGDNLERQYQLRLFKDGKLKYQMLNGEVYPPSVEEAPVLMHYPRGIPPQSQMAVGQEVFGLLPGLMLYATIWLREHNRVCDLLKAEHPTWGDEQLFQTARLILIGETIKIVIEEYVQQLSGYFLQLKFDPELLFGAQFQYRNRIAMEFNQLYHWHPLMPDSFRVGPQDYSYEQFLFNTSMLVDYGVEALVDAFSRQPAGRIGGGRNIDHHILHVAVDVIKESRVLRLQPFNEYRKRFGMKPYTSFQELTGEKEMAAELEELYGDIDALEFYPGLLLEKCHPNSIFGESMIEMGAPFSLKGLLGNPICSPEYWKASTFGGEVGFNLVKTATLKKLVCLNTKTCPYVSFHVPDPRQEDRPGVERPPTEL

Mesenteric artery [5] = test: tissue or blood; settings: Rattus norvegicus, Long Evans
[6] = Prodrug activation in 1.0 x 10^-2 mM of phosphate buffered saline at pH 7.4 assessed as nitric oxide release after 1.5 hrs by Griess reaction; assay type: physicochemical; settings: buffer, pH 7.4, 1.5 h
Summary of the method: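 Compound at 1.0 × 10^-2 mM in pH 7.4 phosphate buffer with a little DMSO, 37 °C for 1.5 h. NO measured as nitrite by Griess reaction, expressed as % of theoretical 2 mol NO per mol. Mean of n = 3, variation ≤0.5%.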

[7] = Prodrug activation in 1.0 x 10^-2 mM of phosphate buffered saline at pH 7.4 assessed as nitric oxide release after 1.5 hrs by Griess reaction in presence of rat serum; settings: pH 7.4, 1.5 h
Summary of the method: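 Compound at 1.0 × 10^-2 mM in pH 7.4 phosphate buffer with a little DMSO plus 90 μL rat serum in 2.4 mL, 37 °C for 1.5 h. Nitrite quantified by Griess reaction as % of theoretical 2 mol NO per mol. Mean of n = 3, variation ≤0.5%.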

Row | SMILES | ED50 (Rattus norvegicus) | IC20 (Mesenteric artery [1]) | IC50 (Mesenteric artery [1]) | Activity (Mesenteric artery [2]) | Activity (Mesenteric artery [3]) | IC50 [4] | IC50 (Mesenteric artery [5]) | Activity [6] | Activity [7]
1 | CS(=O)(=O)c1ccc(C2=C(c3ccc(CO)cc3)C(=O)OC2)cc1 | 113 µmol/kg | 1.01 µM | 1.68 µM | 1.51 g/mm | 0.3 g/mm | 33.1 µM | 0.095 µM | – | –
2 | CC(=O)OCO/N=[N+](/[O-])N1CCC[C@@H]1C(=O)OCc1ccc(C2=C(c3ccc(S(C)(=O)=O)cc3)COC2=O)cc1 | 72.2 µmol/kg | 1.37 µM | 1.75 µM | 1.17 g/mm | – | > 100 µM | – | 4.2% | 38.4%
3 | [Na+].[O-]/N=[N+](/[O-])N1CCC[C@@H]1CO | – | – | – | – | – | – | – | 84.5% | 85%
4 | CS(=O)(=O)c1ccc(C2=C(c3ccccc3)C(=O)OC2)cc1 [ROFECOXIB] | 4.8 µmol/kg | 0.95 µM | 1.66 µM | 1.32 g/mm | 0.23 g/mm | – | 0.088 µM | – | –
